As usually defined, the pKi is −log10 of the Ki, conventionally taken in molar units. Low readings indicate a large Ki, high ones a small Ki. What is called pIC50 is the IC50 on a negative log10 scale, so that one unit is a factor of ten. A word on the inhibition: it is the percentage by which the read-out fell short of the control.

The species named for test [1] is Rattus norvegicus. The test can be described thus: Selectivity ratio of Ki for delta opioid receptor in rat brain membrane to Ki for mu opioid receptor in rat brain membrane. The class given is cell membranes.
Test [2] concerns the target Delta-type opioid receptor (Rattus norvegicus, UniProt P33533). In words: Displacement of [3H][…] from delta opioid receptor in rat brain membrane by liquid scintillation counting. The class given is cell membranes.
The target of test [3] is Mu-type opioid receptor (Rattus norvegicus, UniProt P33535). In words: Displacement of [3H]DAMGO from mu opioid receptor in rat brain membrane by liquid scintillation counting. The class given is cell membranes. A general note: In a radioligand displacement assay an active substance lowers the binding of a labelled ligand.
Test [4] addresses Delta-type opioid receptor (Mus musculus, UniProt P32300). The test can be described thus: Agonist activity at delta opioid receptor in mouse vas deference assessed as inhibition of electrically-stimulated contraction. The class given is functional. In outline: (§1)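 Isolated-tissue bioassay of inhibition of electrically evoked contraction (MVD for δ, GPI/LMMP for μ). IC50 is the mean of at least four experiments. IC50, relative potency and standard errors were obtained by fitting the data to the Hill equation by computerized non-linear least squares.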

Test [5] deals with Mu-type opioid receptor (Cavia porcellus, UniProt P97266). The test can be described thus: Agonist activity at mu opioid receptor in guinea pig ileum assessed as inhibition of electrically-stimulated contraction. The class given is functional, tissue-based. In outline: as §1
Test [6] concerns the target Delta-type opioid receptor (Mus musculus) (UniProt P32300). The test can be described thus: Agonist activity at delta opioid receptor in mouse vas deference assessed as inhibition of electrically-stimulated contraction at 1 uM. In kind it is functional.

pIC50, pKi: −log10 of the molar value. Where a SMILES comes first, the peptide text is derived from it. [ ]: non-standard residue; d: D form. Dha = C=C(N)C(=O)O

Delta-type opioid receptor (Rattus norvegicus, UniProt P33533), sequence (P33533 whole entry): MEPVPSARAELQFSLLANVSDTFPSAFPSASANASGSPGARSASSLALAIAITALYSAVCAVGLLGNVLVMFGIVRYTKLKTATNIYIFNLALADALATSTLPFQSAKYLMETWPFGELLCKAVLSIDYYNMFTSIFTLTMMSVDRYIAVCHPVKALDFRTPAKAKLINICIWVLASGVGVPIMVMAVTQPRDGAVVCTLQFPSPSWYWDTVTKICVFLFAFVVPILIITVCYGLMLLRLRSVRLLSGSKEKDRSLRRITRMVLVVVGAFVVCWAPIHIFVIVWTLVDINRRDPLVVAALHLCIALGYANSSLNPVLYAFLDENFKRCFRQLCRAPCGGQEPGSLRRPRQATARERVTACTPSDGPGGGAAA
Mu-type opioid receptor (Rattus norvegicus, UniProt P33535), sequence (P33535 whole entry): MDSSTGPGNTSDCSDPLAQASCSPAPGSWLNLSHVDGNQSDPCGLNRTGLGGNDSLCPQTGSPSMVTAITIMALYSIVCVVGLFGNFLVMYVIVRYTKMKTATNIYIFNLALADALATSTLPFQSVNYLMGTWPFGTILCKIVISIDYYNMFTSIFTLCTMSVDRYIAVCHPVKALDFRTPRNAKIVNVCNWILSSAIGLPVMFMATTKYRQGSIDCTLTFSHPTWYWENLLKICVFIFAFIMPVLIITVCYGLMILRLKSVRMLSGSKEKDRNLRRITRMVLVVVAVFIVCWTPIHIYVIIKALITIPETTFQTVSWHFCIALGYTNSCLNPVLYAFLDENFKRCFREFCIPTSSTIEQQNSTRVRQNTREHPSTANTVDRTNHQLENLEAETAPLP
Delta-type opioid receptor (Mus musculus, UniProt P32300), sequence (P32300 whole entry): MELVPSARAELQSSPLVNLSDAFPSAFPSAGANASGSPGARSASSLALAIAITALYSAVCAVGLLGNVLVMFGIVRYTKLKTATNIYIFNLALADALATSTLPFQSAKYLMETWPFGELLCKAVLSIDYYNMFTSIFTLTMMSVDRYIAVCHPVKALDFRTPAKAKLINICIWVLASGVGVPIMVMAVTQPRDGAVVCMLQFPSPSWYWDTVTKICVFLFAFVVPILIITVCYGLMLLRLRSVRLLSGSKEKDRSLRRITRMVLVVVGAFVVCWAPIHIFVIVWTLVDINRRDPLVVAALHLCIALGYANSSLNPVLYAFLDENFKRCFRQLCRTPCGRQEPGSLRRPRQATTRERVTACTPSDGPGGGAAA
Delta-type opioid receptor (Mus musculus), sequence (P32300 whole entry): as above
Mu-type opioid receptor (Cavia porcellus, UniProt P97266), sequence (P97266 whole entry): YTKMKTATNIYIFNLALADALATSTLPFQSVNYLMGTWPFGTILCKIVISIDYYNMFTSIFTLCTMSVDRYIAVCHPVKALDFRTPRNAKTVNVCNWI

For `NC(=O)[C@H](Cc1ccccc1)NC(=O)[C@H](Cc1c[nH]c2ccccc12)NC(=O)[C@@H]1CCN1C(=O)[C@@H](N)Cc1ccc(O)cc1`, the Ratio Ki in test [1] stood at 1500. Also, the negative-log Ki (pKi) in test [2] is 5.46; in test [3] it was 8.64.
As for `NC(=O)[C@H](Cc1ccccc1)NC(=O)[C@H](Cc1ccccc1)NC(=O)[C@@H]1C=CCN1C(=O)[C@@H](N)Cc1ccc(O)cc1`, the figures for the negative-log IC50 (pIC50) in test [4] and in test [5] were 4.15 and 4.85, respectively. The pKi in test [3] was 8.19.
Turning to `C=C(NC(=O)[C@@H](N)Cc1ccc(O)cc1)C(=O)N[C@@H](Cc1ccccc1)C(=O)N[C@@H](Cc1ccccc1)C(N)=O` (H-Y[Dha]FF-NH2), the Ratio Ki in test [1] was found to be 21. The pKi in test [2] was 6.15; in test [3], 7.47.
As for `NC(=O)[C@H](Cc1ccccc1)NC(=O)[C@H](Cc1c[nH]c2ccccc12)NC(=O)C1CN(C(=O)[C@@H](N)Cc2ccc(O)cc2)C1`, the Ratio Ki in test [1] stood at 1.2. Also, the negative logarithm of the Ki (pKi) in test [2] was 7.40; in test [3] it was 7.47.
Taken in the same sequence, the figures for `NC(=O)[C@H](Cc1ccccc1)NC(=O)[C@H](Cc1ccccc1)NC(=O)[C@@H]1CCN1C(=O)[C@@H](N)Cc1ccc(O)cc1` were 920, 5.29 and 8.25.
As for `NC(=O)[C@H](Cc1ccccc1)NC(=O)[C@H](Cc1ccccc1)NC(=O)C1CN(C(=O)[C@@H](N)Cc2ccc(O)cc2)C1`, the Ratio Ki in test [1] is 32. For the same compound, the inhibition in test [6] was 13%. Also, the pKi in test [2] was 5.16; in test [3] it was 6.68.
